Results: ChEMBL document CHEMBL3526056, “Characterization of in vitro glucuronidation clearance of a range of drugs in human kidney microsomes: comparison with liver and intestinal glucuronidation and impact of albumin” (Drug Metab Dispos, 2012)

What was measured:
[1] = Glucuronidation clearance in human liver microsomes in presence of bovine serum albumin; type: ADME
[2] = target: T1, UDP-glucuronosyltransferase 2B7 (Homo sapiens, UniProt P16662); experiment: Drug metabolism in human intestinal microsomes assessed as UGT2B7-mediated unbound intrinsic glucuronidation clearance at 1 uM after 30 to 60 mins by LC-MS/MS analysis; type: ADME, Intestine
T1 sequence (P16662 whole entry): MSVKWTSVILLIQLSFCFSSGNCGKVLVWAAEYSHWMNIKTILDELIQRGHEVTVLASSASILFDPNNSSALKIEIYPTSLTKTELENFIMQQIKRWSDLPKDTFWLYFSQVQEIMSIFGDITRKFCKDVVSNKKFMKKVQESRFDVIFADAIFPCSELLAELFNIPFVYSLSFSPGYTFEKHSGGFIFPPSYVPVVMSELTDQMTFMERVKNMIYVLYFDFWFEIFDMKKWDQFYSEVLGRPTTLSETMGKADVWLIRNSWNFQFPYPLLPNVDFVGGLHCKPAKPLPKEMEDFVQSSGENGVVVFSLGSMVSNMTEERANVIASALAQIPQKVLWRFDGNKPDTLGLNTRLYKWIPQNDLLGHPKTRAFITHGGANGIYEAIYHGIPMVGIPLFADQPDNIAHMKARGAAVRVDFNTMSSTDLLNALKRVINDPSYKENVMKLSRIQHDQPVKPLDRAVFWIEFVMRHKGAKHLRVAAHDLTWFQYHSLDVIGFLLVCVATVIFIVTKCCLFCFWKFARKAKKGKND

[3] = Unbound intrinsic glucuronidation clearance in human intestinal microsomes at 1 uM after 30 to 60 mins by LC-MS/MS analysis in presence of UDP-glucuronosyltransferase and 1% bovine serum albumin; type: ADME, Intestine, Microsome
Liver microsome [4] = experiment: Fraction unbound in human liver microsomes at 1 uM after 30 to 60 mins by LC-MS/MS analysis in presence of 1% bovine serum albumin; type: ADME; settings: microsomes, 1 µM
[5] = Renal clearance in human; type: ADME, organism-based, Kidney; settings: in vivo
Liver microsome [6] = experiment: Unbound intrinsic glucuronidation clearance in human liver microsomes at 1 uM after 30 to 60 mins by LC-MS/MS analysis in presence of UDP-glucuronosyltransferase; type: ADME
Outline: (§1)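 Alamethicin-activated pooled microsomes (HLM 150 donors; HKM 8; HIM 18). Drug at 1 μM final, preincubated 5 min at 37°C in 0.1 M phosphate pH 7.1 with 3.45 mM MgCl2, 1.15 mM EDTA, 115 μM saccharic acid lactone. Started with […] cofactor (5 mM final), 30–60 min. Cofactor-free controls. Parent depletion by LC-MS/MS, single-exponential k. Corrected by HLM-dialysis fu,inc. Duplicates; n=3 (HIM n=1).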

[7] = Unbound intrinsic glucuronidation clearance in human kidney microsomes at 1 uM after 30 to 60 mins by LC-MS/MS analysis in presence of UDP-glucuronosyltransferase; type: ADME, microsome; outline: as §1
[8] = Glucuronidation clearance in human liver microsomes; type: ADME
[9] = target: T1, UDP-glucuronosyltransferase 2B7; experiment: Drug metabolism in human liver microsomes assessed as UGT2B7-mediated unbound intrinsic glucuronidation clearance at 1 uM after 30 to 60 mins by LC-MS/MS analysis; type: ADME
[10] = Fraction unbound in human kidney microsomes at 1 uM after 30 to 60 mins by LC-MS/MS analysis; type: ADME
Liver microsome [11] = experiment: Fraction metabolized glucuronidation in human liver microsomes in presence of UDP-glucuronosyltransferase and bovine serum albumin; type: ADME
[12] = Fraction unbound in human liver microsomes at 1 uM after 30 to 60 mins by LC-MS/MS analysis; type: ADME
[13] = Unbound intrinsic glucuronidation clearance in human kidney microsomes at 1 uM after 30 to 60 mins by LC-MS/MS analysis in presence of UDP-glucuronosyltransferase and 1% bovine serum albumin; type: ADME, microsome
[14] = Fraction unbound in human intestinal microsomes at 1 uM after 30 to 60 mins by LC-MS/MS analysis; type: ADME, Intestine, Microsome
[15] = Fraction unbound in human plasma
[16] = target: T1, UDP-glucuronosyltransferase 2B7; experiment: Drug metabolism in human kidney microsomes assessed as UGT2B7-mediated unbound intrinsic glucuronidation clearance at 1 uM after 30 to 60 mins by LC-MS/MS analysis in presence of 1% bovine serum albumin; type: ADME
[17] = Unbound intrinsic glucuronidation clearance in human intestinal microsomes at 1 uM after 30 to 60 mins by LC-MS/MS analysis in presence of UDP-glucuronosyltransferase; type: ADME, Intestine, Microsome; outline: as §1
[18] = target: T1, UDP-glucuronosyltransferase 2B7; experiment: Drug metabolism in human liver microsomes assessed as UGT2B7-mediated unbound intrinsic glucuronidation clearance at 1 uM after 30 to 60 mins by LC-MS/MS analysis in presence of 1% bovine serum albumin; type: ADME
Liver microsome [19] = experiment: Unbound intrinsic glucuronidation clearance in human liver microsomes at 1 uM after 30 to 60 mins by LC-MS/MS analysis in presence of UDP-glucuronosyltransferase and 1% bovine serum albumin; type: ADME
[20] = target: T1, UDP-glucuronosyltransferase 2B7; experiment: Drug metabolism in human kidney microsomes assessed as UGT2B7-mediated unbound intrinsic glucuronidation clearance at 1 uM after 30 to 60 mins by LC-MS/MS analysis; type: ADME
Liver microsome [21] = experiment: Fraction metabolized glucuronidation in human liver microsomes in presence of UDP-glucuronosyltransferase; type: ADME
[22] = Clearance in iv dosed human; type: ADME, organism-based; settings: in vivo
[23] = Ratio of drug level blood to plasma in human; type: ADME; settings: blood and plasma
[24] = Ratio of UGT1A8/2B7-mediated unbound intrinsic glucuronidation clearance in human intestinal microsomes to UGT1A8/2B7-mediated unbound intrinsic glucuronidation clearance in human liver microsomes at 1 uM; type: ADME
Outline: (§2)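 Ratios of mean unbound CLint,UGT, each scaled per g tissue, between pooled liver, kidney and intestinal microsomes. Values come from 1 μM substrate-depletion assays in pH 7.1 phosphate at 37°C, run with or without BSA (1% for acids, 2% for bases/neutral drugs). Corrected for nonspecific binding. Kidney and liver n = 3; intestine n = 1; each in duplicate.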

[25] = Drug metabolism in human intestinal microsomes assessed as UGT1A8/2B7-mediated unbound intrinsic glucuronidation clearance at 1 uM after 30 to 60 mins by LC-MS/MS analysis; type: ADME, Intestine
Outline: (§3)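 Pooled alamethicin-activated human liver, kidney or intestinal microsomes. […] Duplicate incubations of 30–60 min, with no-cofactor controls. Parent depletion read by LC-MS/MS. k from a single-exponential fit, corrected by fu,inc.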

[26] = Unbound intrinsic glucuronidation clearance in human intestinal microsomes at 1 uM after 30 to 60 mins by LC-MS/MS analysis in presence of UDP-glucuronosyltransferase and 2% bovine serum albumin; type: ADME, Intestine, Microsome; outline: as §3
[27] = Drug metabolism in human kidney microsomes assessed as UGT1A8/2B7-mediated unbound intrinsic glucuronidation clearance at 1 uM after 30 to 60 mins by LC-MS/MS analysis; type: ADME; outline: as §3
[28] = Ratio of unbound intrinsic glucuronidation clearance in human intestinal microsomes in presence of 2% bovine serum albumin to unbound intrinsic glucuronidation clearance in human intestinal microsomes in absence of bovine serum albumin; type: ADME, Intestine, Microsome
Outline: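 Ratios of mean scaled unbound CLint,UGT (per g tissue) between tissues, or between with and without BSA. Microsomal depletion assays at 1 μM, or 5 μM for propofol, in pH 7.1 phosphate at 37°C, read by LC-MS/MS. Kidney and liver n = 3, intestine n = 1, each in duplicate.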

[29] = Drug metabolism in human liver microsomes assessed as UGT1A8/2B7-mediated unbound intrinsic glucuronidation clearance at 1 uM after 30 to 60 mins by LC-MS/MS analysis in presence of 2% bovine serum albumin; type: ADME; outline: as §3
[30] = Fraction unbound in human liver microsomes at 1 uM […] by LC-MS/MS analysis in presence of 2% bovine serum albumin; type: ADME
[31] = Ratio of UGT1A8/2B7-mediated unbound intrinsic glucuronidation clearance in human intestinal microsomes to UGT1A8/2B7-mediated unbound intrinsic glucuronidation clearance in human liver microsomes at 1 uM in presence of 2% bovine serum albumin; type: ADME; outline: as §2
Liver microsome [32] = experiment: Unbound intrinsic glucuronidation clearance in human liver microsomes at 1 uM after 30 to 60 mins by LC-MS/MS analysis in presence of UDP-glucuronosyltransferase and 2% bovine serum albumin; type: ADME; outline: as §3
[33] = Ratio of UGT1A8/2B7-mediated unbound intrinsic glucuronidation clearance in human kidney microsomes to UGT1A8/2B7-mediated unbound intrinsic glucuronidation clearance in human liver microsomes at 1 uM; type: ADME; outline: as §2
[34] = Ratio of UGT1A8/2B7-mediated unbound intrinsic glucuronidation clearance in human kidney microsomes to UGT1A8/2B7-mediated unbound intrinsic glucuronidation clearance in human intestinal microsomes at 1 uM in presence of 2% bovine serum albumin; type: ADME; outline: as §2
[35] = Drug metabolism in human liver microsomes assessed as UGT1A8/2B7-mediated unbound intrinsic glucuronidation clearance at 1 uM after 30 to 60 mins by LC-MS/MS analysis; type: ADME; outline: as §3
[36] = Drug metabolism in human kidney microsomes assessed as UGT1A8/2B7-mediated unbound intrinsic glucuronidation clearance at 1 uM after 30 to 60 mins by LC-MS/MS analysis in presence of 2% bovine serum albumin; type: ADME; outline: as §3
[37] = Unbound intrinsic glucuronidation clearance in human kidney microsomes at 1 uM after 30 to 60 mins by LC-MS/MS analysis in presence of UDP-glucuronosyltransferase and 2% bovine serum albumin; type: ADME, microsome; outline: as §3
[38] = Ratio of UGT1A8/2B7-mediated unbound intrinsic glucuronidation clearance in human kidney microsomes to UGT1A8/2B7-mediated unbound intrinsic glucuronidation clearance in human liver microsomes at 1 uM in presence of 2% bovine serum albumin; type: ADME; outline: as §2
[39] = Ratio of UGT1A8/2B7-mediated unbound intrinsic glucuronidation clearance in human kidney microsomes to UGT1A8/2B7-mediated unbound intrinsic glucuronidation clearance in human intestinal microsomes at 1 uM; type: ADME; outline: as §2

SMILES: Cc1ccc(C)c(OCCCC(C)(C)C(=O)O)c1 [GEMFIBROZIL]
- CLhep predicted [1]: 1.93 mL/min/kg
- CL free [2]: 0.492 mL/min/g
- CL free [3]: 40 µL/min/mg
- Fu (Liver microsome [4]): 0.01
- CL renal [5]: 0.02 mL/min/kg
- CL free (Liver microsome [6]): 259 µL/min/mg
- CL free [7]: 265 µL/min/mg
- CLhep predicted [8]: 1.78 mL/min/kg
- CL free [9]: 10.4 mL/min/g
- fraction unbound at 1 µM [10]: 0.9
- Drug metabolism (Liver microsome [11]): 0.86
- fraction unbound at 1 µM [12]: 0.9
- CL free [13]: 1910 µL/min/mg
- fraction unbound at 1 µM [14]: 0.82
- fraction unbound [15]: 0.005
- CL free [16]: 24.4 mL/min/g
- CL free [17]: 23.9 µL/min/mg
- CL free [18]: 73.6 mL/min/g
- CL free (Liver microsome [19]): 1840 µL/min/mg
- CL free [20]: 3.39 mL/min/g
- Drug metabolism (Liver microsome [21]): 0.79

SMILES: C=CCN1CC[C@]23c4c5ccc(O)c4O[C@H]2C(=O)CC[C@@]3(O)[C@H]1C5 [NALOXONE]
- clearance [22]: 21.7 mL/min/kg
- blood plasma ratio [23]: 1
- CLhep predicted [1]: 19.3 mL/min/kg
- Ratio [24]: 0.026
- CL free [25]: 0.01 mL/min/g
- CL free [26]: 14.2 µL/min/mg
- CL free [27]: 0.14 mL/min/g
- CL free (Liver microsome [6]): 10 µL/min/mg
- CL free [7]: 10.9 µL/min/mg
- Ratio [28]: 28
- CLhep predicted [8]: 14.1 mL/min/kg
- CL free [29]: 2.22 mL/min/g
- fraction unbound at 1 µM [30]: 0.96
- fraction unbound at 1 µM [10]: 1
- Ratio [31]: 0.131
- CL free (Liver microsome [32]): 55.6 µL/min/mg
- Drug metabolism (Liver microsome [11]): 0.89
- fraction unbound at 1 µM [12]: 1
- Ratio [33]: 0.348
- fraction unbound at 1 µM [14]: 1
- Ratio [34]: 2.31
- fraction unbound [15]: 0.57
- CL free [35]: 0.402 mL/min/g
- CL free [17]: 0.502 µL/min/mg
- CL free [36]: 0.675 mL/min/g
- CL free [37]: 52.7 µL/min/mg
- Ratio [38]: 0.304
- Drug metabolism (Liver microsome [21]): 0.65
- Ratio [39]: 13.5
